Experimental data from ChEMBL document CHEMBL2202989, “New adamantane phenylalkylamines with σ-receptor binding affinity and anticancer activity, associated with putative antagonism of neuropathic pain” (J Med Chem, 2012).

Assays:
IGROV-1 [1] = test: Cell cycle arrest in human IGROV1 cells assessed as accumulation at G2 phase at 50 uM after 24 hrs using propidium iodide staining by FACS analysis (reference value: 19 %); type: functional
IGROV-1 [2] = test: Induction of apoptosis in human IGROV1 cells assessed as healthy cells at 5 uM using annexin V/7-AAD by FACS analysis (reference value: 86 %); type: functional
[3] = target: Sigma non-opioid intracellular receptor 1 (Homo sapiens, UniProt Q99720); test: Displacement of [3H]-(+)-pentazocine from sigma 1 receptor in human Jurkat cell membrane; type: cell membranes
In short: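 Jurkat cell membranes incubated with 8 nM [3H](+)-pentazocine and a range of test concentrations for 2 h at 22 °C in Tris-HCl buffer, pH 7.4. Nonspecific binding defined with 10 μM haloperidol. Run in triplicate.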

BXPC-3 [4] = test: Antitumor activity against human BxPC3 cells xenografted in SCID mouse assessed as tumor growth inhibition at 45 mg/kg, ip administered 3 consecutives days per week for three cycles measured after 3 cycles relative to control; type: functional; details: BXPC-3, ip, route intraperitoneal, read-out: TGI
In short: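 BxPC3 xenografts were grown in SCID mice from inocula of 10^6 exponentially growing cells, with 10 mice (20 tumors) per group. Treatment started ip once tumors averaged about 100 mm3. The test agent was given in 5% Tween 80 and gemcitabine in water for injection. Tumor volume was measured by caliper twice weekly and %ΔT/ΔC was computed; two-tailed Student's t test.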

U-251 = test: Growth inhibition of human U251 cells after 48 hrs by SRB assay; type: functional; details: U-251, 48 h
In short: (§1)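 Cells grown in RPMI 1640 with 5% heat-inactivated FCS, 2 mM L-glutamine and antibiotics, 37 °C, 5% CO2. Seeded at 3500–30000 cells/well and left 24 h before dosing. DMSO solutions added at 10-fold dilutions from 100 to 0.01 μM for 48 h. Cells TCA-fixed and SRB-stained, absorbance read at 540 nm; GI50 derived against the time-zero plate.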

PC-3 [5] = test: Antitumor activity against human PC3 cells xenografted in SCID mouse assessed as bone metastasis at 55 mg/kg, ip administered 5 consecutive days in a week for two cycles measured after 2 cycles relative to control; type: functional; details: route intraperitoneal
In short: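 PC3 xenografts were grown in SCID mice (10^6 cells per inoculum), 14 mice (28 tumors) per group, dosed ip from about 100 mm3. The test agent was given in 5% Tween 80; paclitaxel was given in Cremophor diluted in saline, with a vehicle of 1:1 ethanol/Cremophor diluted 1:3 in saline. Volume and %ΔT/ΔC were derived from caliper readings twice weekly. Occurrence of primary tumors and of axillary and bone metastases was scored (n = 7). Two-tailed t test.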

IGROV-1 [6] = test: Induction of apoptosis in human IGROV1 cells assessed as total apoptotic death at 50 uM using annexin V/7-AAD by FACS analysis (reference value: 13 %); type: functional
In short: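 Cells plated 24 h before treatment, then exposed 24 h to 0.5, 5, 15 or 50 μM compound (final DMSO 0.5%); vehicle controls included. Cells scraped and stained with annexin V-FITC and 7-AAD for 15 min on ice in the dark. Flow cytometry with 488 nm excitation, 10,000 gated cells. Early apoptosis was annexin V+/7-AAD−, late was annexin V+/7-AAD+.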

PC-3 [7] = test: Cell cycle arrest in human PC3 cells assessed as accumulation at >G2/M phase at 50 uM after 24 hrs using propidium iodide staining by FACS analysis (reference value: 6 %); type: functional
BXPC-3 [8] = test: Cell cycle arrest in human BxPC3 cells assessed as accumulation at >G2/M phase at 0.5 uM after 24 hrs using propidium iodide staining by FACS analysis (reference value: 6 %); type: functional
In short: (§2)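 Cells were plated 24 h before treatment and exposed for 24 h at final 0.5, 5, 15 and 50 μM in 0.5% DMSO, against vehicle-treated controls. Cells were then trypsinised and fixed in cold ethanol for 3 h at 4 °C. They were stained in a mix of RNase (200 μg/mL) and PI (1 mg/mL) for 45 min at room temperature in the dark. Flow cytometry used 488 nm excitation and 10 000 gated cells. Phase percentages were assigned from DNA content.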

MIA PaCa-2 = test: Growth inhibition of human MIAPaCa2 cells after 48 hrs by SRB assay; type: functional; details: MIA PaCa-2, 48 h; in short: as §1
IGROV-1 [9] = test: Induction of apoptosis in human IGROV1 cells assessed as early apoptosis at 50 uM using annexin V/7-AAD by FACS analysis (reference value: 9 %); type: functional
IGROV-1 [10] = test: Induction of apoptosis in human IGROV1 cells assessed as cleaved caspase3 containing cells at 5 uM by antibody-based FACS analysis (reference value: 3.9 %); type: functional
IGROV-1 [11] = test: Cell cycle arrest in human IGROV1 cells assessed as accumulation at G1 phase at 0.5 uM after 24 hrs using propidium iodide staining by FACS analysis (reference value: 27 %); type: functional; in short: as §2
PC-3 [12] = test: Cell cycle arrest in human PC3 cells assessed as accumulation at sub G1 phase at 5 uM after 24 hrs using propidium iodide staining by FACS analysis (reference value: 4 %); type: functional
IGROV-1 [13] = test: Induction of apoptosis in human IGROV1 cells assessed as cleaved caspase3 containing cells at 50 uM by antibody-based FACS analysis (reference value: 3.9 %); type: functional
IGROV-1 [14] = test: Induction of apoptosis in human IGROV1 cells assessed as healthy cells at 0.5 uM using annexin V/7-AAD by FACS analysis (reference value: 86 %); type: functional
BXPC-3 [15] = test: Cell cycle arrest in human BxPC3 cells assessed as accumulation at G2 phase at 15 uM after 24 hrs using propidium iodide staining by FACS analysis (reference value: 12 %); type: functional; in short: as §2
PC-3 [16] = test: Induction of apoptosis in human PC3 cells assessed as cleaved caspase3 containing cells at 0.5 uM by antibody-based FACS analysis (reference value: 3.2 %); type: functional
IGROV-1 [17] = test: Induction of apoptosis in human IGROV1 cells assessed as late apoptosis at 15 uM using annexin V/7-AAD by FACS analysis (reference value: 5 %); type: functional
IGROV-1 [18] = test: Cell cycle arrest in human IGROV1 cells assessed as accumulation at G1 phase at 5 uM after 24 hrs using propidium iodide staining by FACS analysis (reference value: 27 %); type: functional; in short: as §2
BXPC-3 [19] = test: Induction of apoptosis in human BxPC3 cells assessed as early apoptosis at 50 uM using annexin V/7-AAD by FACS analysis (reference value: 9 %); type: functional
PC-3 [20] = test: Induction of apoptosis in human PC3 cells assessed as healthy cells at 50 uM using annexin V/7-AAD by FACS analysis (reference value: 91 %); type: functional
PC-3 [21] = test: Cell cycle arrest in human PC3 cells assessed as accumulation at S phase at 0.5 uM after 24 hrs using propidium iodide staining by FACS analysis (reference value: 42 %); type: functional
BXPC-3 [22] = test: Induction of apoptosis in human BxPC3 cells assessed as cleaved caspase3 containing cells at 50 uM by antibody-based FACS analysis (reference value: 8.2 %); type: functional
[23] = read-out: LC50 (the source's name)

Sigma non-opioid intracellular receptor 1, sequence (Q99720 whole entry): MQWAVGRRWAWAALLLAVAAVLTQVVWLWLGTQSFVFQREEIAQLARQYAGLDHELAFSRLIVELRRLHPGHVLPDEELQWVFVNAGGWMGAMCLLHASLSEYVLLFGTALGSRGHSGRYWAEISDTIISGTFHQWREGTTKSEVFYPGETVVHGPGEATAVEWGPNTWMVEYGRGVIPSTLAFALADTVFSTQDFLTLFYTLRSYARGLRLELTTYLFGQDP

With `CN1CCN(CCCc2ccc(C(c3ccccc3)C34CC5CC(CC(C5)C3)C4)cc2)CC1` (stereo not drawn) the Activity (IGROV-1 [1]) was 10%, the Activity (IGROV-1 [2]) was 83% and the IC50 [3] was 0.0481 µM. The inhibition in vivo at 45 mg/kg (BXPC-3 [4]) was 37.2%, the GI50 (U-251) was 3.62 µM and the TGI (U-251) was 5.93 µM. It also gave a CC50 (U-251; [23]) of 0.00824 µM, an Activity (PC-3 [5]) of 43% and an Activity (IGROV-1 [6]) of 64%. It also gave an Activity (PC-3 [7]) of 17%, an Activity (BXPC-3 [8]) of 7% and a GI50 (MIA PaCa-2) of 9.39 µM. The TGI (MIA PaCa-2) was 40.1 µM, the CC50 (MIA PaCa-2; [23]) was 0.0726 µM and the Activity (IGROV-1 [9]) was 40%. The Activity (IGROV-1 [10]) was 12.6%, the Activity (IGROV-1 [11]) was 25% and the Activity (PC-3 [12]) was 11%. For the same molecule, the Activity (IGROV-1 [13]) was 15.8%, the Activity (IGROV-1 [14]) was 89% and the Activity (BXPC-3 [15]) was 12%. It also gave an Activity (PC-3 [16]) of 1.7%, an Activity (IGROV-1 [17]) of 20% and an Activity (IGROV-1 [18]) of 29%. It also gave an Activity (BXPC-3 [19]) of 2%, an Activity (PC-3 [20]) of 43% and an Activity (PC-3 [21]) of 38%. The Activity (BXPC-3 [22]) was 4.8%.
